# Data taken from PubChem BioAssay.
# Active and inactive are the calls of the source.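 Rule for the calls, unless noted: active = inhibition at or above 50% at 10 µM; inactive = inhibition below 50%.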
# What was measured:
# [1] = inhibitors of TNFa-induced NFkB p65 translocation, primary screen, imaging, HUVEC, MLSMR starter and 10KST1 sets (AID 438;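 active = inhibition above 20% together with a positive visual image hit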;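 note: compound added about 3h40 before a 20 min TNFalpha stimulation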;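 for inhibition: signal is the nuclear over cytoplasmic p65 intensity ratio per well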); settings: HUVEC TNFa-induced p65 nuclear translocation; cell count: measured here: nuclei count (cytotoxicity indicator), at 2.08 µM; inhibition: at 2 µM, stronger effect = higher value, 0% TNFa-plus-vehicle, 100% no-TNFa wells
# [2] = reduction of polyQ htt aggregates in cells – imaging, exon1htt(103Q)mCFP cells, high-content imaging, primary screen (AID 483;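 active = visual image review flags a hit and inhibition of aggregation exceeds 20%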;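 note: compound exposure lasted 3 days before fixation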;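 for nuclei count: percent of the per-plate median nuclei count of sample wells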); settings: exon1htt(103Q)mCFP cell line, aggregate imaging, at 2 µM; inhibition of aggregation: stronger effect = higher value; nuclei count: measured here: cell count, toxicity
# [3] = endothelial E-selectin expression blockers – imaging, HUVEC, immunofluorescence, MLSMR starter and 10KST1 sets, primary screen (AID 487;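 active = visually confirmed hit in the image check and inhibition above 20%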;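 for inhibition: signal is fraction of cell area covered by stained E-selectin grains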;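 for nuclei count: 100% = median nuclei count of all wells on the same plate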); settings: HUVEC TNFalpha-induced E-selectin immunofluorescence imaging, at 2 µM; inhibition: stronger effect = higher value; nuclei count: measured here: cell number, toxicity
# [4] = molecular target: Voltage-gated potassium channel subunit beta-2 (Rattus norvegicus) (UniProt P62483); experiment: inhibitors of rat Kvbeta2 reductase activity – biochemical, NADPH fluorescence, primary screen (AID 622;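 active = fluorescence slope higher than the sample average by over 3 SD, cut at about -0.22 in these data, passing the limit was not always enough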;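 note: slope of raw intensity against log time taken from 70 to 1610 s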); settings: recombinant KvBeta, 4-cyanobenzaldehyde reduction, at 10 µM, stronger effect = higher value
# [5] = molecular target: Voltage-gated potassium channel subunit beta-2 (Rattus norvegicus) (UniProt P62483); experiment: enhancers of rat Kvbeta2 NADPH turnover – biochemical, NADPH fluorescence, primary screen (AID 623;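 active = NADPH fluorescence slope more negative than the mean of all samples by about 3 SD, 99.7% confidence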;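 note: fluorescence intensity change per second fitted from 20 to 320 s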); settings: Recombinant KvBeta, NADPH fluorescence decrease slope, 10 min; at 10 µM; stronger effect = lower value
# [6] = molecular target: Muscarinic acetylcholine receptor M4 (Homo sapiens) (UniProt P08173); experiment: M4-linked GIRK flux change, two-sided – cell-based, HEK293 M4/GIRK, thallium flux, BTC-AM, M4 allosteric agonist project, primary screen (AID 625;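 active = fluorescence slope after compound addition differing from the mean of all tested samples at 99.7% confidence, mostly higher but some lower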;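 note: thallium influx through GIRK channels coupled to M4 in HEK293 cells with BTC-AM dye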); settings: at 10 µM, actives lie on both sides
# In short: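 Material: HEK293 cells with M4 receptor and GIRK channels; Times: cells overnight at 37 °C, BTC-AM loading 1 h, reads 2 min total; Technique: kinetic BTC-AM fluorescence sampled at 1 Hz, 10 s pre-addition baseline; Read-out basis: slope over 15–24 s of trace normalized to starting intensity; Controls: carbachol positive, DMSO negative.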
# [7] = blockers of RIG-like receptor reporter activation – cell-based, Sendai virus stimulus, luciferase, 10K MLSCN set, TLR/RLR signaling modifier project, primary screen (AID 602276); settings: HEK293 RL24 IRF3 luciferase reporter, at 10 µM, stronger effect = higher value;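 note: firefly luciferase from ISG56 promoter only with Renilla not read in this screen; 0% = Sendai virus plus DMSO and 100% = medium plus DMSO without virus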
# [8] = TLR3 IRF3 reporter activation blockers – cell-based, poly I:C stimulus, luciferase, 10K MLSCN set, primary screen (AID 602277;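 active = inhibition of the reporter signal at or above 50%; inactive = inhibition below 50%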); settings: HEK293-TLR3 RL24 IRF3 luciferase reporter, at 10 µM, stronger effect = higher value
# Chain of Muscarinic acetylcholine receptor M4 (Homo sapiens) (P08173 whole entry, looked up): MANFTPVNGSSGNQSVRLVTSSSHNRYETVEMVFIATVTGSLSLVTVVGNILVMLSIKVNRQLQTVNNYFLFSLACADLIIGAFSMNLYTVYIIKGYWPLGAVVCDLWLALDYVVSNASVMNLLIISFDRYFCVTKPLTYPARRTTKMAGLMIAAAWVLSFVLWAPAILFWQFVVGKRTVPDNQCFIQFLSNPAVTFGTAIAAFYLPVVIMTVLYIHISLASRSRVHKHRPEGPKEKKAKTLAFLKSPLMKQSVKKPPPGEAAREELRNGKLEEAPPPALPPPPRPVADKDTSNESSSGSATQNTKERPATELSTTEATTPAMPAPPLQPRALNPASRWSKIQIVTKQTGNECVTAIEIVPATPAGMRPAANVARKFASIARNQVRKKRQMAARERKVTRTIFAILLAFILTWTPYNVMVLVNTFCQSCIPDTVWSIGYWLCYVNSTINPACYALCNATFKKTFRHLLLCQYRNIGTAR
# Chain of Voltage-gated potassium channel subunit beta-2 (Rattus norvegicus) (P62483 whole entry, looked up): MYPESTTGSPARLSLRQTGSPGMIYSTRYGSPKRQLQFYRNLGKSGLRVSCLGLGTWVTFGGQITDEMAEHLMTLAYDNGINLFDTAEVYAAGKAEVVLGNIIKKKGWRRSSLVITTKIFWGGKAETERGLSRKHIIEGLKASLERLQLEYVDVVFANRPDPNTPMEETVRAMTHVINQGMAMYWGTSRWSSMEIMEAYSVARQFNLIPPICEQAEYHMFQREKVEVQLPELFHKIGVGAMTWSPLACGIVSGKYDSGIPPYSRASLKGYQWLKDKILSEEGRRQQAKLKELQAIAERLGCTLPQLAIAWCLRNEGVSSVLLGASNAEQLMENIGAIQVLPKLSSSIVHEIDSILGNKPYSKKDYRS
Structure (SMILES),cell count [1],inhibition [1],inhibition of aggregation [2],nuclei count [2] [%],inhibition [3],nuclei count [3] [%],fluorescence slope [4],NADPH fluorescence slope [5],fluorescence slope [6],inhibition [7],inhibition [8]
CCc1cc2ccc(C)cc2nc1SCC(=O)N1CCN(C(=O)c2ccco2)CC1,431,4.8% (inactive),15.4% (inactive),106,-49.1% (inactive),119,-0.504 (inactive),-0.000145 (inactive),0.00487 (inactive),11.9% (inactive),5.95% (inactive)
Cc1ccc(-n2nc(C(=O)N3CCN(C)CC3)c3c4ccccc4n(C)c3c2=O)cc1,264,5.9% (inactive),-10.3% (inactive),90.9,-38.3% (inactive),119,-0.523 (inactive),-2e-05 (inactive),0.00583 (inactive),19.7% (inactive),35.7% (inactive)
C=CCn1c(SCC(=O)NCC2CCCO2)nnc1C1CCCCC1 (stereo not drawn),354,-4.5% (inactive),-6% (inactive),110,-33% (inactive),113,-0.573 (inactive),-2.9e-05 (inactive),0.00592 (inactive),11.2% (inactive),17.5% (inactive)
Cc1ccc(C)c(N2CCN(C(=O)c3ccc(CS(=O)(=O)c4ccccc4C)o3)CC2)c1,555,-15.1% (inactive),12.7% (inactive),95.8,-45.9% (inactive),125,-0.555 (inactive),4.4e-05 (inactive),0.00481 (inactive),11.1% (inactive),45.6% (inactive)
CCCc1cc(-c2n[nH]c(C)c2-c2ccc(C(=O)OCC)o2)c(O)cc1O,651,2% (inactive),-2.2% (inactive),88.5,-35.2% (inactive),113,-0.571 (inactive),-2e-05 (inactive),0.00514 (inactive),12.8% (inactive),17.9% (inactive)
CCOC(=O)CSc1nnc(-c2cccnc2)n1Cc1ccccc1,568,16.6% (inactive),10.1% (inactive),97.1,-105% (inactive),158,-0.576 (inactive),1.1e-05 (inactive),0.00573 (inactive),-4.13% (inactive),1.14% (inactive)
COCCCn1c2nc3ccccc3nc2c2c(=O)n(-c3ccccc3OC)cnc21,334,6.3% (inactive),-5.4% (inactive),98.2,16.9% (inactive),102,-0.457 (inactive),4.9e-05 (inactive),0.0045 (inactive),-1.7% (inactive),-9.3% (inactive)
CC(C)CCn1c(N)c(S(=O)(=O)c2cccs2)c2nc3ccccc3nc21,652,2% (inactive),0% (inactive),105,-67.7% (inactive),124,-0.398 (inactive),1.8e-05 (inactive),0.00628 (inactive),8.07% (inactive),-1.32% (inactive)
COCCCNS(=O)(=O)c1ccc2c(c1)CCN2C(C)=O,416,0.3% (inactive),-9.3% (inactive),125,-31.6% (inactive),139,-0.578 (inactive),1.1e-05 (inactive),0.00611 (inactive),15.1% (inactive),15% (inactive)
CCCn1cnc2c(c1=O)c1nc3ccccc3nc1n2Cc1ccccc1OC,499,-7.5% (inactive),4.9% (inactive),95,-68.4% (inactive),130,-0.483 (inactive),-1.8e-05 (inactive),0.00653 (inactive),-9.22% (inactive),101% (active)
CC(=O)N1C(=O)C2(Nc3ccccc3N2)c2ccccc21,406,-4.3% (inactive),6.4% (inactive),108,20.6% (inactive),108,-0.283 (inactive),-1.3e-05 (inactive),0.00603 (inactive),-8.46% (inactive),9.54% (inactive)
Cc1cc(-c2ccccc2)nc2cc(C(=O)NCCCn3ccnc3)nn12,908,6.4% (inactive),19.7% (inactive),86.1,-160% (inactive),112,-0.362 (inactive),1.5e-05 (inactive),0.007 (inactive),16.4% (inactive),25.4% (inactive)
O=C(COc1nnc2ccccn12)N1CCN(S(=O)(=O)c2ccccc2)CC1,691,-3.3% (inactive),-29.7% (inactive),95.4,-18.1% (inactive),122,-0.405 (inactive),-9.3e-05 (inactive),0.00653 (inactive),-12.4% (inactive),98.8% (active)
Cc1cc(=O)n(CC(C)C)c(O)c1C#N,432,1.5% (inactive),9.1% (inactive),94.3,-11.8% (inactive),109,-0.581 (inactive),-3.7e-05 (inactive),0.00407 (inactive),13% (inactive),-7.21% (inactive)
Cc1oc2c(CN3CCCC3)c(O)ccc2c(=O)c1-c1ccccc1,243,3.8% (inactive),6.5% (inactive),96.3,-46% (inactive),97.7,-0.0276 (active),8.9e-06 (inactive),0.00581 (inactive),14% (inactive),24.5% (inactive)
CCOC(=O)CSc1nnc(-c2ccc(S(=O)(=O)N3CCOCC3)cc2)n1-c1ccccc1,193,-21.3% (inactive),-7.9% (inactive),88.6,-19.3% (inactive),94.3,-0.486 (inactive),-3.1e-05 (inactive),0.00502 (inactive),10.2% (inactive),17.7% (inactive)
CCOC(=O)c1[nH]c2ccc(C)cc2c1N=C(C)N(C)C,579,5.2% (inactive),-6.9% (inactive),100,-27.2% (inactive),108,-0.563 (inactive),-6e-05 (inactive),0.00488 (inactive),20.7% (inactive),21.2% (inactive)
C[C@H](NC(=O)OC(C)(C)C)C(=O)NCC1CCC(C(=O)O)CC1 (stereo partly drawn),376,-1.1% (inactive),4% (inactive),103,-23.6% (inactive),101,-0.536 (inactive),1.9e-05 (inactive),0.00501 (inactive),16.6% (inactive),21.3% (inactive)
CC(=O)N1CCc2cc(S(=O)(=O)NCCC3=CCCCC3)ccc21,399,3.5% (inactive),-11.2% (inactive),123,-71.2% (inactive),141,-0.425 (inactive),3.5e-05 (inactive),0.00546 (inactive),12.2% (inactive),-2.52% (inactive)
COc1ccc(-c2noc(C3CCCN(C(=O)CCc4ccccc4)C3)n2)cc1 (stereo not drawn),383,-3.5% (inactive),18.4% (inactive),101,-83.2% (inactive),57.8,-0.454 (inactive),-5e-06 (inactive),0.00551 (inactive),12.3% (inactive),1.57% (inactive)
C=C(C)Cn1c(CCNC(=O)CC)nc2ccccc21,494,-28.5% (inactive),1.3% (inactive),101,-107% (inactive),112,-0.433 (inactive),-6.1e-05 (inactive),0.00575 (inactive),9.76% (inactive),14.1% (inactive)
Cc1ccc(CN2C(=O)CCC2C(=O)NCC2CCCO2)cc1 (stereo not drawn),317,10.5% (inactive),-27.2% (inactive),91,-16.2% (inactive),97.8,-0.556 (inactive),-2.2e-05 (inactive),0.0066 (inactive),-7.7% (inactive),1.56% (inactive)
O=C(c1cc(-c2cccs2)on1)N1CCc2ccccc2C1,490,-4.5% (inactive),-23.8% (inactive),106,-28.9% (inactive),96.8,-0.441 (inactive),-4.4e-06 (inactive),0.00464 (inactive),4.86% (inactive),-18.5% (inactive)
Cc1cc(=O)oc2ccc(OCC(=O)N3CCC(C)CC3)cc12,400,-3.9% (inactive),-30.5% (inactive),103,-41.1% (inactive),104,-0.567 (inactive),-4.1e-05 (inactive),0.00366 (inactive),17.3% (inactive),8.48% (inactive)
CCN1CCN(C(=O)c2cn(CCOC)c(=O)c3c2c2ccccc2n3C)CC1,460,2.7% (inactive),2.4% (inactive),108,-40.3% (inactive),109,-0.582 (inactive),-6.9e-06 (inactive),0.00622 (inactive),6.11% (inactive),14.5% (inactive)
O=S(=O)(Cc1ccc(Cl)cc1)Nc1ccc2c(c1)OCO2,291,-12.5% (inactive),10.4% (inactive),99.4,-35.3% (inactive),123,-0.454 (inactive),-5.8e-05 (inactive),0.00401 (inactive),7.86% (inactive),9.38% (inactive)
N#CC1=C(N)SC(N)=C(C#N)C1CCc1ccccc1,300,-3.2% (inactive),-16.8% (inactive),83,-171% (inactive),104,-0.543 (inactive),-2e-06 (inactive),0.00612 (inactive),18% (inactive),26.3% (inactive)
N#Cc1nc(COc2ccccc2)oc1NCCN1CCOCC1,778,1.6% (inactive),-34.9% (inactive),96.4,-14.1% (inactive),102,-0.569 (inactive),2.2e-05 (inactive),0.00627 (inactive),2.21% (inactive),2.82% (inactive)
